Wee1 stabilizer: blocks degradation of human Wee1 kinase | P30291 | HeLa Luc-Wee1K328M stability, luciferase luminescence; 100% = proteasome inhibitor MG132 effect | reporter increase, % at 5 µM | 1.2% of 220,000 active | AID 1321;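 active = activation above the mean of all tested compounds plus 3 SD, set per screening run, cut at about 8.8% in these data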;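 note: cells exposed to compound for 20 h before luminescence read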
p47phox inh: blocks human p47phox regulatory protein of NADPH oxidases; P14598; p47phox/p22phox peptide binding, fluorescence polarization, 2 h; inhibition, % at 24.7 µM; 0.53% of 220,000 active; AID 1274
Target sequence (P14598 whole entry, looked up): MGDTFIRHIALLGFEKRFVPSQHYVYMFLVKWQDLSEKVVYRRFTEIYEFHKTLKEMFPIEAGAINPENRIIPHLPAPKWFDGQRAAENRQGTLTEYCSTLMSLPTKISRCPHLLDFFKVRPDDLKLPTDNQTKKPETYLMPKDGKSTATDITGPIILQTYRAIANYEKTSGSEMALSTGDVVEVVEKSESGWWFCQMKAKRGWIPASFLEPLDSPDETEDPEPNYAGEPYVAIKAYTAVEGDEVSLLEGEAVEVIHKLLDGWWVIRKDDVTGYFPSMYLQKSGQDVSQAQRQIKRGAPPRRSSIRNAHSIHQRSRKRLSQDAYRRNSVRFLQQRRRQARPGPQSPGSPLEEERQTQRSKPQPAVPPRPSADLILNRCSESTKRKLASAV
14-3-3 Bad inh: disrupts binding of bovine 14-3-3 zeta to phospho-Bad peptide. P63103. TR-FRET 14-3-3zeta/Dy647-pBad peptide displacement, 1 h. inhibition, % at 21.7 µM. 0.71% of 220,000 active. AID 781;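 active = inhibition above about 70%, limit read from the data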
eIF4E 4G PPI: inhibitors of eIF4E and eIF4G interaction in translation initiation; TR-FRET eIF4E-eIF4GI(517-606) binding, 2 h; inhibition, % at 21.7 µM; 0.37% of 220,000 active; P63073+Q04637
RBBP9 inh: inhibitors of human serine hydrolase RBBP9; 0.2% of 220,000 active; inhibition, % at 7.94 µM; recombinant RBBP9, FP-Rh probe fluorescence polarization;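 active = inhibition above the campaign mean of all tested compounds plus 3 SD, cut at about 14% in these data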
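Material: RBBP9 protein. Amount: RBBP9 at 2.5 µM in dispensed solution, before mixing. Schedule: 30 min then 45 min, 25 °C. Medium: Tris buffer pH 8.0, NaCl, Pluronic. Measured by: fluorescence polarization. Measure: percent inhibition from mP, scaled between DMSO and no-protein wells. Replication: one well per compound.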
A number is an active result; [ ] = remark or other dose. This is a sample that favours compounds with a hit; in the whole collection about 2.8% have one here.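 Rule for the calls, unless noted: active = inhibition above about 30% (limit read from the data); inactive = the rest.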

CN1CCC(=NNC(=O)C(=O)Nc2ccccc2F)CC1 was read as Wee1 stabilizer inactive, p47phox inh inactive, 14-3-3 Bad inh inactive, eIF4E 4G PPI inactive and RBBP9 inh inactive.
Cc1cc([N+](=O)[O-])nn1CC(=O)NCc1nc2ccccc2[nH]1 was read as Wee1 stabilizer inactive, p47phox inh 41, 14-3-3 Bad inh inactive, eIF4E 4G PPI inactive and RBBP9 inh inactive.
For COCCNC(=O)C(C)N(c1ccc(OC)cc1)S(C)(=O)=O (stereo unspecified) the results were Wee1 stabilizer 10.0, p47phox inh inactive, 14-3-3 Bad inh inactive, eIF4E 4G PPI inactive and RBBP9 inh inactive.
`COc1ccc(NS(=O)(=O)c2ccc3c(c2)CCO3)cc1` gave Wee1 stabilizer inactive, p47phox inh inactive, 14-3-3 Bad inh 74, eIF4E 4G PPI inactive and RBBP9 inh inactive.
CN1CCN(CCCC(=O)c2ccc(F)cc2)CC1 was read as Wee1 stabilizer inactive, p47phox inh 64, 14-3-3 Bad inh 86, eIF4E 4G PPI inactive and RBBP9 inh inactive.
Screening CCCOC(=O)c1cccc(Nc2nc(-c3cccnc3)nc3ccccc23)c1 returned Wee1 stabilizer inactive, p47phox inh inactive, 14-3-3 Bad inh inactive, eIF4E 4G PPI inactive and RBBP9 inh inactive.
For Nc1c(C(=O)Nc2ccccc2)sc2nc(-c3ccco3)ccc12 the results were Wee1 stabilizer inactive, p47phox inh inactive, 14-3-3 Bad inh 76[fluorescence artefact?], eIF4E 4G PPI inactive and RBBP9 inh inactive.
Screening O=C(O)c1cc(-c2ccc(O)cc2)on1 returned Wee1 stabilizer inactive, p47phox inh inactive, 14-3-3 Bad inh 79.3, eIF4E 4G PPI inactive and RBBP9 inh inactive.
For C=CCNC(=O)CC1C(=O)NCCN1Cc1ccc(-c2ccccc2)cc1 (stereo unspecified) the results were Wee1 stabilizer 11, p47phox inh inactive, 14-3-3 Bad inh inactive, eIF4E 4G PPI inactive and RBBP9 inh inactive.
`Cc1cc(C(=O)N(NC(=O)C(C)C)c2ccccc2)cs1` gave Wee1 stabilizer inactive, 14-3-3 Bad inh inactive, eIF4E 4G PPI inactive and RBBP9 inh inactive.
`CC(C)(C)c1ccc(CCC2OCC(C[N+]3(C)CCOCC3)O2)cc1` (stereo unspecified) gave Wee1 stabilizer inactive, p47phox inh inactive, 14-3-3 Bad inh inactive, eIF4E 4G PPI 91 and RBBP9 inh inactive.
Screening COc1ccc(CNc2ccc(Br)cc2)cc1 returned Wee1 stabilizer 10.4, p47phox inh inactive, 14-3-3 Bad inh inactive, eIF4E 4G PPI inactive and RBBP9 inh inactive.
`Cc1cccc(N2CC(O)(c3cccs3)[N+]3=C2CCCCC3)c1` (stereo unspecified) gave Wee1 stabilizer inactive, p47phox inh inactive, 14-3-3 Bad inh 82.8, eIF4E 4G PPI inactive and RBBP9 inh inactive.
Cc1ccc(S(=O)(=O)Nc2cc(-c3ccccc3)nn2C)cc1Cl was read as Wee1 stabilizer inactive, p47phox inh inactive, 14-3-3 Bad inh inactive, eIF4E 4G PPI inactive and RBBP9 inh inactive.
Screening COc1cc(C(=O)OCC(=O)NC(=O)C2CCCCC2)ccc1OC(F)F returned Wee1 stabilizer 9.8, p47phox inh inactive, 14-3-3 Bad inh inactive, eIF4E 4G PPI inactive and RBBP9 inh inactive.
Cc1ccc(C(=O)COC(=O)c2ccc3c(c2)C(=O)N(c2cccc4ncccc24)C3=O)cc1 was read as Wee1 stabilizer inactive, p47phox inh 84, 14-3-3 Bad inh 88, eIF4E 4G PPI inactive and RBBP9 inh inactive.
O=C(O)Cc1ccccc1C(=O)O was read as Wee1 stabilizer inactive, p47phox inh inactive, 14-3-3 Bad inh inactive, eIF4E 4G PPI inactive and RBBP9 inh inactive.
COc1ccc(Nc2cc(C(=O)NCCCN3CCN(C)CC3)c3ccccc3n2)cc1OC was read as Wee1 stabilizer inactive, p47phox inh 72.7, 14-3-3 Bad inh inactive, eIF4E 4G PPI inactive and RBBP9 inh inactive.
`Cc1ccc(OCC(=O)NNC(=O)c2cccnc2)cc1` gave Wee1 stabilizer inactive, p47phox inh inactive, 14-3-3 Bad inh inactive, eIF4E 4G PPI inactive and RBBP9 inh inactive.
Screening C=C(C)CNC(=S)Nc1cccc(S(=O)(=O)NC2=NCCC2)c1 returned Wee1 stabilizer inactive, p47phox inh inactive, 14-3-3 Bad inh inactive, eIF4E 4G PPI inactive and RBBP9 inh inactive.
`CSc1nc2ncc3c(n2n1)CC(C)(C)CC3=O` gave Wee1 stabilizer 8.9, p47phox inh inactive, 14-3-3 Bad inh inactive, eIF4E 4G PPI inactive and RBBP9 inh inactive.
For Cc1csc(C(C#N)C(=O)c2ccc(S(=O)(=O)N3CCCC3)cc2)n1 (stereo unspecified) the results were Wee1 stabilizer inactive, p47phox inh inactive, 14-3-3 Bad inh inactive, eIF4E 4G PPI inactive and RBBP9 inh inactive.
